In ChEMBL document CHEMBL1142407, “Angucyclinones from an Indonesian Streptomyces sp” (J Nat Prod, 2008):
The source made the active and inactive calls. The rule behind the calls is not given here.

Tests used:
Format in all cases: functional, organism-based
Trichomonas vaginalis = test: Antiprotozoal activity against Trichomonas vaginalis
Candida albicans = test: Antifungal activity against Candida albicans at 20 to 120 ug/disk
How it was run: (§1)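 Agar diffusion test with compound loaded at 20 to 120 µg/disk. Read-out is a zone of growth inhibition of the test organism on agar. The same format covers bacteria (S. aureus, B. subtilis, E. coli, P. aeruginosa), the fungus Mucor miehei and the yeast Candida albicans.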

Escherichia coli = test: Antibacterial activity against Escherichia coli at 20 to 120 ug/disk; how it was run: as §1
Pseudomonas aeruginosa = test: Antibacterial activity against Pseudomonas aeruginosa at 20 to 120 ug/disk; how it was run: as §1
Bacillus subtilis = test: Antibacterial activity against Bacillus subtilis at 20 to 120 ug/disk; how it was run: as §1
Rhizomucor miehei = test: Antifungal activity against Mucor miehei at 20 to 120 ug/disk; how it was run: as §1
Staphylococcus aureus = test: Antibacterial activity against Staphylococcus aureus at 20 to 120 ug/disk; how it was run: as §1

Structure (SMILES)	Activity (Trichomonas vaginalis)	Activity (Candida albicans)	Activity (Escherichia coli)	Activity (Pseudomonas aeruginosa)	Activity (Bacillus subtilis)	Activity (Rhizomucor miehei)	Activity (Staphylococcus aureus)
C[C@@H]1CC(=O)C2=C(C1)C[C@@H](O)[C@]1(O)[C@H]2C(=O)c2cccc(O)c2[C@@H]1O	inactive	inactive	inactive	inactive	inactive	inactive	inactive
C[C@@H]1CC(=O)c2c(ccc3c2C(=O)c2cccc(O)c2C3=O)C1	–	–	–	Active	Active	–	–
C[C@@H]1CC(=O)C2=C(C3OC3[C@]3(O)[C@H]2C(=O)c2cccc(O)c2[C@@H]3O)[C@H]1O (stereo not given in full)	inactive	inactive	inactive	inactive	inactive	inactive	inactive
C[C@@H]1CC(=O)C2=C(CC[C@]3(O)[C@H]2C(=O)c2cccc(O)c2[C@@H]3O)C1	inactive	inactive	inactive	inactive	inactive	inactive	inactive
C[C@H]1CC(=O)c2c(ccc3c2C(=O)c2cccc(O)c2C3=O)[C@@H]1O	–	–	–	Active	Active	–	–
C[C@@H]1CC(=O)C2=C(C1)C1OC1[C@]1(O)[C@H]2C(=O)c2cccc(O)c2[C@@H]1O (stereo not given in full)	inactive	inactive	inactive	inactive	inactive	inactive	inactive
CC1CC(=O)C2(O)C(O)(CCC34OC32C(=O)c2cccc(O)c2C4O)C1 (stereo not given)	–	inactive	inactive	inactive	inactive	inactive	inactive
C[C@@H]1CC(=O)C2=C(C[C@@H](O)[C@]3(O)[C@H]2C(=O)c2cccc(O)c2[C@@H]3O)[C@H]1O	inactive	inactive	inactive	inactive	inactive	inactive	inactive
